# Laboratory results as given in ChEMBL document CHEMBL3259712, “New 5-unsubstituted dihydropyridines with improved CaV1.3 selectivity as potential neuroprotective agents against ischemic injury” (J Med Chem, 2014).
# Calls of active or inactive are those of the source. No cut-off for these calls is given here.
# Experiments:
# SH-SY5Y [1] = experiment: Neuroprotective activity against K+ induced Ca2+ overload in human SH-SY5Y cells assessed as protection at 5 uM after 24 hrs by MTT assay relative to control; format: functional
# Outline: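 SH-SY5Y cells, 1 × 10⁵/well, 1% FBS medium, up to 13 passages. Compound diluted from 10⁻² M DMSO stock to 5 μM and co-incubated 24 h with 70 mM K⁺ (hypertonic); DMSO-only controls. MTT at 5 mg/mL for 2 h at 37 °C, read at 540 nm. % protection computed against basal as 100% survival and normalized to K⁺ toxicity; at least five cultures in triplicate.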
# SH-SY5Y [2] = experiment: Neuroprotective activity against rotenone-oligomycin A-induced oxidative stress in human SH-SY5Y cells assessed as survival at 5 uM co-incubated rot/oligo for 24 hrs by MTT assay (Rvb =65.6 +/- 1.3%); format: functional; conditions: read-out: Survival
# SH-SY5Y [3] = experiment: Neuroprotective activity against rotenone-oligomycin A-induced oxidative stress in human SH-SY5Y cells assessed as protection at 5 uM co-incubated rot/oligo for 24 hrs by MTT assay relative to control; format: functional
# Outline: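 SH-SY5Y cells in 1% FBS medium co-incubated 24 h with compound and rotenone/oligomycin A (30/10 μM). Melatonin 0.3 μM was the positive control, and compounds were used at 5 μM. Viability by MTT reduction at 540 nm. % protection computed against basal as 100% and normalized to rot/olig toxicity; five to seven cultures in triplicate.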
# SH-SY5Y [4] = experiment: Neuroprotective activity against rotenone-oligomycin A-induced oxidative stress in human SH-SY5Y cells assessed as survival incubated with rot/oligo for 8 hrs followed by treated with compound at 5 uM for 16 hrs by MTT assay (Rvb =70.6 +/- 1.8%); format: functional; conditions: read-out: Survival
# Outline: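 SH-SY5Y cells cultured 24 h, then exposed to rotenone/oligomycin A (30/10 μM) for 8 h at 37 °C. Stressor removed; compound in 1% FBS medium added for 16 h. DMSO-only control. MTT reduction (5 mg/mL, 2 h, 37 °C; OD 540 nm). Survival relative to untreated basal; mean ± SEM of five to seven cultures in triplicate.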
# SH-SY5Y [5] = experiment: Neuroprotective activity against rotenone-oligomycin A-induced oxidative stress in human SH-SY5Y cells assessed as protection incubated with rot/oligo for 8 hrs followed by treated with compound at 5 uM for 16 hrs by MTT assay relative to control; format: functional
# Outline: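 SH-SY5Y cells cultured 24 h, then exposed to rotenone/oligomycin A (30/10 μM) for 8 h at 37 °C. Stressor was removed and cells incubated 16 h with compound in 1% FBS medium. Melatonin 0.3 μM was the positive control, and compounds were used at 5 μM. Viability by MTT; % protection against basal as 100%, normalized to rot/olig toxicity; five to seven cultures in triplicate.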
# [6] = target: Voltage-dependent L-type calcium channel subunit alpha-1D (Homo sapiens, UniProt Q01668); experiment: Inhibition of human Cav1.3 channel in human SH-SY5Y cells assessed as 70 mM K+ induced calcium elevation compound treated 15 mins before stimulus by Fluo-4/AM assay; format: cell-based
# Voltage-dependent L-type calcium channel subunit alpha-1D, sequence (Q01668 whole entry): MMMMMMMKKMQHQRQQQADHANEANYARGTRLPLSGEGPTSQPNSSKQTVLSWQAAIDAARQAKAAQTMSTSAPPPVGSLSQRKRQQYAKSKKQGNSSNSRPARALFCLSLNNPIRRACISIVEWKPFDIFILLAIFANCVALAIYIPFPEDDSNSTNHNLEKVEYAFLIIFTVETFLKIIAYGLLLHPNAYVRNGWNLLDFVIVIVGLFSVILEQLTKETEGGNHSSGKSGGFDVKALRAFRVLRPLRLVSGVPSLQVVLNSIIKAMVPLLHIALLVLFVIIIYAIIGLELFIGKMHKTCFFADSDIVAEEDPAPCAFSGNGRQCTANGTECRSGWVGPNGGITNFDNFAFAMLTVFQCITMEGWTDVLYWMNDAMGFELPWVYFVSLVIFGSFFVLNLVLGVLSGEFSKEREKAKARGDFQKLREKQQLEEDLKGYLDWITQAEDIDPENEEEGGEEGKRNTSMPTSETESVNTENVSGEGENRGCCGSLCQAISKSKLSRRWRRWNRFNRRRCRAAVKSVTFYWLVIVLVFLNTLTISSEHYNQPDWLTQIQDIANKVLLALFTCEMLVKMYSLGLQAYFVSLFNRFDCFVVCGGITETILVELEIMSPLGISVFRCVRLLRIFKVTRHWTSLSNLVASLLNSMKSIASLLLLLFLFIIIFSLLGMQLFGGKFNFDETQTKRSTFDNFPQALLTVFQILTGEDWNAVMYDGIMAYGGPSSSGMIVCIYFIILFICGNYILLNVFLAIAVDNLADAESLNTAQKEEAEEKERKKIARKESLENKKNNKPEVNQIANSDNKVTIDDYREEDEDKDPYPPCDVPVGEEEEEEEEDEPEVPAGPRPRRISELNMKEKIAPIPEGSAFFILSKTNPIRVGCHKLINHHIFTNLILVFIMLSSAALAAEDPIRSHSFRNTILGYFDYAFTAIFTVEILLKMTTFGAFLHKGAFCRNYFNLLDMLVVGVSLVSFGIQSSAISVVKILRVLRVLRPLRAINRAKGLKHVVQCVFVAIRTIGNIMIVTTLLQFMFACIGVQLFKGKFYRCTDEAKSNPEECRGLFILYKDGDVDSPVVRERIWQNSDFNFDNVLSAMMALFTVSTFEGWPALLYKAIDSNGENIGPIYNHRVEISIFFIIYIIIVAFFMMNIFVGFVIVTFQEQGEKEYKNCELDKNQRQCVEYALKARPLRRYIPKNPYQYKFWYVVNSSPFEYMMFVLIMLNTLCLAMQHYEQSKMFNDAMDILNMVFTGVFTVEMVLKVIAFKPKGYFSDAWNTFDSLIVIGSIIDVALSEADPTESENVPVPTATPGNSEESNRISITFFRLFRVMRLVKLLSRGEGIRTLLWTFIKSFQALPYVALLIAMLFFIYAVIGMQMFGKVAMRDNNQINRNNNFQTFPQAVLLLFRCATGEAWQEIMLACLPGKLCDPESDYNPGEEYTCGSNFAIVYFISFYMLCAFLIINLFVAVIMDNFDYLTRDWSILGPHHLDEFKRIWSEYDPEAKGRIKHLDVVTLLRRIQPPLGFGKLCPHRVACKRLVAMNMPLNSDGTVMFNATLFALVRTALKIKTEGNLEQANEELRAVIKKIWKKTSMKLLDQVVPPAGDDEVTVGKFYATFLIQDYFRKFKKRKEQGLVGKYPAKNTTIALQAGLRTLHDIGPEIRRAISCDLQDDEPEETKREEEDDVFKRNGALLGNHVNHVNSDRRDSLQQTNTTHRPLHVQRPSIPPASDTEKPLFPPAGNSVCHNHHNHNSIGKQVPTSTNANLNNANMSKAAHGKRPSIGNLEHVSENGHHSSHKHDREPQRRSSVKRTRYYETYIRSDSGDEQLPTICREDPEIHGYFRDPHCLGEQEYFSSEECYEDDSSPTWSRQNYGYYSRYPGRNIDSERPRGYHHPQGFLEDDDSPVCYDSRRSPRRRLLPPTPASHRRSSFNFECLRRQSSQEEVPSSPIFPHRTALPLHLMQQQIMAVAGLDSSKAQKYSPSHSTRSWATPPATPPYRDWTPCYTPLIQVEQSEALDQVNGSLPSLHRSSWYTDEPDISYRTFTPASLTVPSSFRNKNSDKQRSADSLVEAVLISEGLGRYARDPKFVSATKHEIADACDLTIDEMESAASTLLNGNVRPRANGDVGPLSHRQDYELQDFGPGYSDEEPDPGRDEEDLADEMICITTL
# Outline: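 SH-SY5Y cells grown 2 days, loaded with 10 μM Fluo-4/AM for 1 h at 37 °C in serum-free medium, washed with Krebs-HEPES and held 15 min at room temperature. Compound applied 15 min before 70 mM KCl.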
# SH-SY5Y [7] = experiment: Neuroprotective activity against K+ induced Ca2+ overload in human SH-SY5Y cells assessed as survival at 5 uM after 24 hrs by MTT assay (reference value: 52.1 +/- 3.5%); format: functional; conditions: read-out: Survival
# [8] = target: Voltage-dependent L-type calcium channel subunit alpha-1C (Rattus norvegicus, UniProt P22002); experiment: Inhibition of rat Cav1.2 channel in rat mesenteric artery assessed as relaxation of 70 mM K+ induced contraction; format: tissue-based; conditions: for inhibition (INH): rat
# Voltage-dependent L-type calcium channel subunit alpha-1C, sequence (P22002 whole entry): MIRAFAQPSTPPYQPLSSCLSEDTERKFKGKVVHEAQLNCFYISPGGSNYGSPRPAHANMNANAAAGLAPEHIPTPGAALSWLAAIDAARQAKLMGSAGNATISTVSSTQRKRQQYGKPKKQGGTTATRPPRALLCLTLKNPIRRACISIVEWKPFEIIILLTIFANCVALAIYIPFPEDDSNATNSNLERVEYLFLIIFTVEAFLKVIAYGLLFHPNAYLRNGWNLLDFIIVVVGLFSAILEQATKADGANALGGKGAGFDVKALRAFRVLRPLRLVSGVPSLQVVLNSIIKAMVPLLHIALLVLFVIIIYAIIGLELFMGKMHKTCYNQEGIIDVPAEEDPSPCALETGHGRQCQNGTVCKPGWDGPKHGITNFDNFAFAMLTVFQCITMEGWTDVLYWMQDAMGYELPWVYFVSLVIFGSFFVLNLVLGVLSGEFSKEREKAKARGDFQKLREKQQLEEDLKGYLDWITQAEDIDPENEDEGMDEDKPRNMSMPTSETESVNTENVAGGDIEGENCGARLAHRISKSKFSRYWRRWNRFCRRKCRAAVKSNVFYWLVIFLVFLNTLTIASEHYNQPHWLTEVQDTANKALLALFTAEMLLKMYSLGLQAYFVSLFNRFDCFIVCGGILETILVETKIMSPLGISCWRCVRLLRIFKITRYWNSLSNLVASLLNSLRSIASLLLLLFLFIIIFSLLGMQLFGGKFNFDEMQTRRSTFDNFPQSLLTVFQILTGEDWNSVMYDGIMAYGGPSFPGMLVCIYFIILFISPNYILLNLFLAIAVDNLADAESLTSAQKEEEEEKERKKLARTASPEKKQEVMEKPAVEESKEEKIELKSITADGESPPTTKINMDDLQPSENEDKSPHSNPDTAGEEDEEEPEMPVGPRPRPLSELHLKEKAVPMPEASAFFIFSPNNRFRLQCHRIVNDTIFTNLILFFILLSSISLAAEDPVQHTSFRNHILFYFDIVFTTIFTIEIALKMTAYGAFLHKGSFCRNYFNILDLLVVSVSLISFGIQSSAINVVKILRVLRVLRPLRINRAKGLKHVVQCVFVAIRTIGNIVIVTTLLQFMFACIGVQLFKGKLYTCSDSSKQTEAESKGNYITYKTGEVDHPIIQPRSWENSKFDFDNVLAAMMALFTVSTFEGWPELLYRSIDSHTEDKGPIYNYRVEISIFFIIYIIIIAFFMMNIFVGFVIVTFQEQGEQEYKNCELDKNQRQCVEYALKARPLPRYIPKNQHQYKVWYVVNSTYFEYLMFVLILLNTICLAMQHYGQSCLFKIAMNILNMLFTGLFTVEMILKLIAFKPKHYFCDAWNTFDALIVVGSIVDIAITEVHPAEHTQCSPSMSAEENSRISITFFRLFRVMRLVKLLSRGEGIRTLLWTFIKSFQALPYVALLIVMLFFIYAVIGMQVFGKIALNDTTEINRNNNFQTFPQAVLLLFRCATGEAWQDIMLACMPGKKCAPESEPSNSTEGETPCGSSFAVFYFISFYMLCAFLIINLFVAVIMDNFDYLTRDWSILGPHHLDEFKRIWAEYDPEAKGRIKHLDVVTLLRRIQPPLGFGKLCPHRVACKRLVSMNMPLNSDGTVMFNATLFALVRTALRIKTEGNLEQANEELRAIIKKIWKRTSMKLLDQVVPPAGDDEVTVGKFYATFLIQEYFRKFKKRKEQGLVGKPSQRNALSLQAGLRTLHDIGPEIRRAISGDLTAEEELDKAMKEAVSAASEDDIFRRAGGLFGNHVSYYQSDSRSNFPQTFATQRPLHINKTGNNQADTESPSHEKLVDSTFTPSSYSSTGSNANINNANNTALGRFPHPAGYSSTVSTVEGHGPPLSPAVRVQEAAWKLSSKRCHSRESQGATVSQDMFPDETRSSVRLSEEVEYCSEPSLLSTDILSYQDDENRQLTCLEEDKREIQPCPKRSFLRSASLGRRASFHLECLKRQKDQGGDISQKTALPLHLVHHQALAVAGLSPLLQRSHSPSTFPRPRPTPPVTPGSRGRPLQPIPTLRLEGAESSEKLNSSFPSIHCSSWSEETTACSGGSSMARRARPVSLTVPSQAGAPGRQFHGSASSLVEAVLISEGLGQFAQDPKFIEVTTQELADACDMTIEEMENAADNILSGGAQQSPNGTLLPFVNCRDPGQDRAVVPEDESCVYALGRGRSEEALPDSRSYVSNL
# Outline: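 Third-order mesenteric artery segments (2 mm) from 6-month-old Wistar Kyoto rats on a wire myograph, isometric tension, Krebs−Henseleit at 37 °C, pH 7.4. Segments equilibrated, stretched to optimal diameter, tested with 120 mM KCl, endothelium checked with 10 μM acetylcholine.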
# Hippocampus = experiment: Neuroprotective activity against oxygen-glucose deprivation induced-oxidative stress in rat hippocampal slices assessed as maximum protection treated at 10 uM during 120 mins of reoxygenation period by MTT assay (Rvb =40%); format: functional
# Outline: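 Transverse hippocampal slices ([…] as printed) from adult male Sprague−Dawley rats (275−325 g). After 30 min stabilization, 15 min OGD at 37 °C in glucose-free Krebs (2-deoxyglucose) under 95% N₂/5% CO₂, then 120 min reoxygenation in oxygenated Krebs with compound (1, 3, 10 μM) present. MTT at 0.5 mg/mL for 30 min at 37 °C; control slices set as 100%; five experiments.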
# [9] = Selectivity ratio of IC50 for human Cav1.3 channel to IC50 for rat Cav1.2 channel
# SH-SY5Y [10] = experiment: Neuroprotective activity against K+ induced Ca2+ overload in human SH-SY5Y cells assessed as survival at 0.3 uM after 24 hrs by MTT assay (reference value: 52.1 +/- 3.5%); format: functional; conditions: read-out: Survival
# SH-SY5Y [11] = experiment: Neuroprotective activity against K+ induced Ca2+ overload in human SH-SY5Y cells assessed as protection at 0.3 uM after 24 hrs by MTT assay relative to control; format: functional
Compound,Activity (SH-SY5Y [1]) [%],viability at 5 µM (SH-SY5Y [2]) [%],Activity (SH-SY5Y [3]) [%],viability at 5 µM (SH-SY5Y [4]) [%],Activity (SH-SY5Y [5]) [%],IC50 [6] [µM],viability at 5 µM (SH-SY5Y [7]) [%],inhibition (INH) [8],Activity (Hippocampus),inhibition [6] [%],IC50 [8] [µM],Ratio IC50 [9],viability at 0.3 µM (SH-SY5Y [10]) [%],Activity (SH-SY5Y [11]) [%]
CCCC1=C(C(=O)OCC)C(c2ccccc2)C=C(c2ccccc2)N1 (stereo not given),23.3,80.5,42.9,80.6,34.8,9.9,65.4,,,,,,,
COc1ccc(C2C=C(c3ccccc3)NC(C)=C2C(=O)SC(C)(C)C)cc1 (stereo not given),31.3,82.3,45.7,81.8,38.6,26.8,66.7,Dose-dependent effect,,,,,,
CCOC(=O)C1=C(C)NC(c2ccccc2)=CC1c1ccc(C)cc1 (stereo not given),39.8,83.5,53.3,88,60.1,20.6,72.3,Dose-dependent effect,45%,43,10.6,1.9,,
CCOC(=O)C1=C(C)NC(c2ccccc2)=CC1c1ccc([N+](=O)[O-])cc1 (stereo not given),23.5,64.6,,,,12.2,64.6,,,,,,,
CCOC(=O)C1=C(C)NC(c2ccc(C)cc2)=CC1c1ccccc1[N+](=O)[O-] (stereo not given),22.1,69.9,11.7,,,44.1,62.9,,,,,,,
CCOC(=O)C1=C(C)NC(c2ccc(Cl)cc2)=CC1c1ccccc1 (stereo not given),36.6,82.7,46.2,,,9.3,69.4,,,,,,,
CCOC(=O)C1=C(C)NC(c2ccccc2)=CC1c1ccccc1 (stereo not given),34.6,78.4,32.5,,,18.7,67.6,,,,,,,
CC1=C(C(=O)SC(C)(C)C)C(c2ccc(Br)cc2)C=C(c2ccc(C)cc2)N1 (stereo not given),34.5,85.7,57.9,74.2,12.3,59.6,67.2,Dose-dependent effect,,,,,,
CCOC(=O)C1=C(CC)NC(c2ccccc2)=CC1c1ccccc1 (stereo not given),31.4,77.4,32.8,,,12.8,67.3,,,,,,,
CC1=C(C(=O)SC(C)(C)C)C(c2ccccc2)C=C(c2ccccc2)N1 (stereo not given),34.1,79.5,39.6,,,95.8,68,Dose-dependent effect,,,,,,
CCOC(=O)C1=C(C)NC(c2ccc(Cl)cc2)=CC1c1ccccc1[N+](=O)[O-] (stereo not given),13.7,60,,,,57.1,59.3,,,,,,,
CC1=C(C(=O)SC(C)(C)C)C(c2ccc(C)cc2)C=C(c2ccccc2)N1 (stereo not given),30.4,83.3,49.4,83.4,43.3,56.2,67.4,,,,,,,
O=C1CCCC2=C1C(c1ccccc1)C=C(c1ccccc1)N2 (stereo not given),28.2,80.3,39.8,,,24,66.4,,,,,,,
CC(=O)C1=C(C)NC(c2ccccc2)=CC1c1ccccc1 (stereo not given),32.5,87.3,61.9,76.7,21.7,27.1,67.4,Dose-dependent effect,,,,,,
CCOC(=O)C1=C(C)NC(c2ccccc2)=CC1c1ccc(OC)cc1 (stereo not given),34.1,81.3,46.2,83.5,42,29.8,69.4,Dose-dependent effect,,,,,,
CCOC(=O)C1=C(C)NC(c2ccc(Cl)cc2)=CC1c1ccc(Cl)cc1 (stereo not given),24.8,69.9,11.9,,,28.4,65.1,Dose-dependent effect,,,,,,
CCOC(=O)C1=C(C)NC(c2ccc(C)cc2)=CC1c1cccs1 (stereo not given),50.7,81.9,45.3,77.5,25.6,14.9,75.6,,,36,,,,
COC(=O)C1=C(C)NC(C)=C(C(=O)OC)C1c1ccccc1[N+](=O)[O-] [NIFEDIPINE],20,78.4,29.3,73.8,11.7,,62.9,Dose-dependent effect,inactive,,,,58.7,15.8
CC1(C)CC(=O)C2=C(C1)NC(c1ccccc1)=CC2c1ccccc1 (stereo not given),21.4,74.6,26.9,,,2.8,64,Dose-dependent effect,,79,0.34,8.3,,
CC1=C(C(=O)SC(C)(C)C)C(/C(C)=C/c2ccccc2)C=C(c2ccccc2)N1 (stereo not given),35.3,83.7,52.4,86.2,52.2,63.1,69,Dose-dependent effect,45%,,20.3,3.1,,
CC1=C(C(=O)SC(C)(C)C)C(c2ccc(C)cc2)C=C(c2ccc(C)cc2)N1 (stereo not given),36.2,79.9,36.2,,,> 100,69.9,,,,,,,
CCOC(=O)C1=C(C)NC(c2ccc(Cl)cc2)=CC1c1cccc(OC)c1 (stereo not given),40.1,81.9,47.8,76.6,20.5,15.1,72.7,,,48,,,,
CCOC(=O)C1=C(C)NC(c2ccco2)=CC1c1ccc(C)cc1 (stereo not given),32,78,36.6,79.9,33.2,55.5,68.5,Dose-dependent effect,,,,,,
C=CCOC(=O)C1=C(C)NC(c2ccc(Cl)cc2)=CC1c1ccccc1 (stereo not given),29.8,79.7,41.5,84.3,44.1,18.5,68.7,Dose-dependent effect,,,,,,
